Tests used:
[1] = tested on: Mammalian orthoreovirus 1; experiment: Antiviral activity against Reovirus 1 infected in golden hamster BHK21 cells assessed as protection against virus-induced cytopathic effect after 3 to 4 days by MTT assay; format: functional, organism-based; details: Mammalian orthoreovirus 1, BHK-21
In short: (§1)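 BHK-21 cells (MDBK for BVDV) seeded at 5×10^4 (BHK) or 3×10^4 (MDBK) cells/well and grown overnight to confluence. Infected at m.o.i. 0.01 in maintenance MEM-Earle with 0.5% inactivated FBS. Serial compound dilutions added 2 h later (final 100, 20, 4, 0.8 µM; DMSO ≤0.1%). Viability read by MTT after 3–4 days at 37 °C. EC50 obtained by linear regression against untreated controls; mean of three determinations.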

Vaccinia virus = experiment: Antiviral activity against Vaccinia virus Lister ATCC VR 1549 infected in African green monkey Vero 76 cells assessed as protection against virus-induced cytopathic effect after 3 days by crystal violet staining-based plaque reduction assay; format: functional, organism-based; details: Orthopoxvirus vaccinia, ATCC VR 1549, Vero 76, 72 h
[2] = Cytotoxicity against human MT4 cells assessed as decrease in cell viability after 96 hrs by MTT assay; format: cell-based
In short: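 Exponentially growing MT-4 cells seeded at 1×10^5 cells/mL in RPMI-1640 with 10% FBS and incubated with serial compound dilutions at 37 °C, 5% CO2. Viability read by MTT after 96 h. CC50 by linear regression versus untreated controls.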

[3] = tested on: Bovine viral diarrhea virus 1; experiment: Antiviral activity against Bovine viral diarrhea virus NADL ATCC VR 534 infected in bovine MDBK cells assessed as protection against virus-induced cytopathic effect after 3 to 4 days by MTT assay; format: functional, organism-based, Bovine viral diarrhea virus 1-NADL; details: Bovine viral diarrhea virus isolates and strains, ATCC VR 534, MDBK; in short: as §1
[4] = tested on: Human immunodeficiency virus 1; experiment: Antiviral activity against HIV1 3B infected in human MT4 cells assessed as protection against virus-induced cytopathic effect after 4 days by MTT assay; format: functional, organism-based; details: Human immunodeficiency virus 1, 3B, MT4, 96 h
In short: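 MT-4 cells (1×10^4/well) in RPMI with serial compound dilutions, infected with 100 CCID50 HIV-1 (m.o.i. 0.01). Viability read by MTT after 4 days at 37 °C. EC50 for 50% protection from cytopathicity obtained by linear regression versus untreated controls; mean of three determinations.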

[5] = Antiviral activity against Human enterovirus B Faulkner ATCC VR 185 infected in African green monkey Vero 76 cells assessed as protection against virus-induced cytopathic effect after 3 days by crystal violet staining-based plaque reduction assay; format: functional, cell-based; details: Faulkner ATCC VR 185, Vero 76, 72 h
[6] = tested on: Vesicular stomatitis Indiana virus; experiment: Antiviral activity against Vesicular stomatitis virus Indiana ATCC VR 158 infected in African green monkey Vero 76 cells assessed as protection against virus-induced cytopathic effect after 2 days by crystal violet staining-based plaque reduction assay; format: functional, organism-based; details: ATCC VR 158, Vero 76, 48 h
[7] = Cytotoxicity against bovine MDBK cells assessed as decrease in cell viability after 72 hrs by MTT assay; format: cell-based, Bos taurus; details: cattle
In short: (§2)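 Uninfected MDBK (6×10^5 cells/mL, 10% horse serum) or BHK (1×10^6 cells/mL, 10% FBS) cells in MEM-Earle with serial compound dilutions at 37 °C, 5% CO2, run in parallel with the antiviral assays. Viability read by MTT after 72 h. CC50 by linear regression; mean of three determinations.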

dengue virus type 2 = experiment: Antiviral activity against Dengue virus type 2 clinical isolate infected in golden hamster BHK21 cells assessed as protection against virus-induced cytopathic effect after 3 to 4 days by MTT assay; format: functional, organism-based; details: BHK-21; in short: as §1
Human alphaherpesvirus 1 = experiment: Antiviral activity against Human herpesvirus 1 KOS ATCC VR 1493 infected in African green monkey Vero 76 cells assessed as protection against virus-induced cytopathic effect after 3 days by crystal violet staining-based plaque reduction assay; format: functional, organism-based; details: Human alphaherpesvirus 1, KOS, Vero 76, 72 h
Yellow fever virus [8] = experiment: Antiviral activity against Yellow fever virus 17D vaccine (Stamaril Pasteur J07B01) infected in golden hamster BHK21 cells assessed as protection against virus-induced cytopathic effect after 3 to 4 days by MTT assay; format: functional, organism-based; details: BHK-21; in short: as §1
[9] = Cytotoxicity against golden hamster BHK21 cells assessed as decrease in cell viability after 72 hrs by MTT assay; format: cell-based, Mesocricetus auratus, BHK-21; in short: as §2
Enterovirus C = experiment: Antiviral activity against Enterovirus C Sabin […] infected in African green monkey Vero 76 cells assessed as protection against virus-induced cytopathic effect after 2 days by crystal violet staining-based plaque reduction assay; format: functional, organism-based; details: Vero 76, 48 h
[10] = Selectivity index, ratio of CC50 for bovine MDBK cells to EC50 for Bovine viral diarrhea virus NADL ATCC VR 534; format: toxicity; details: cattle, read-out: Ratio CC50/EC50
In short: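 Selectivity index calculated as MDBK CC50 divided by BVDV EC50, both by MTT.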

[11] = Selectivity index, ratio of CC50 for golden hamster BHK21 cells to EC50 for Yellow fever virus 17D; format: toxicity; details: read-out: Ratio CC50/EC50
In short: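 Selectivity index calculated as BHK-21 CC50 divided by YFV EC50, both from MTT assays.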

West Nile virus = experiment: Antiviral activity against West Nile virus clinical isolate infected in golden hamster BHK21 cells assessed as protection against virus-induced cytopathic effect after 3 to 4 days by MTT assay; format: functional, organism-based; details: BHK-21; in short: as §1
[12] = Selectivity index, ratio of CC50 for African green monkey Vero 76 cells to EC50 for Human coxsackievirus B5 Faulkner; format: toxicity; details: read-out: Ratio CC50/EC50
In short: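 Selectivity index calculated as Vero 76 CC50 (MTT) divided by CVB-5 plaque-reduction EC50.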

[13] = Cytotoxicity against African green monkey Vero 76 cells assessed as decrease in cell viability after 48 to 96 hrs by MTT assay; format: cell-based; details: chlorocebus sabaeus
In short: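 Vero 76 cells seeded at 5×10^5 cells/mL in D-MEM with 10% FBS and incubated with serial compound dilutions at 37 °C, 5% CO2. Viability read by MTT after 48–96 h. CC50 by linear regression versus untreated controls.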

Yellow fever virus [14] = experiment: Potency index, ratio of azauridine EC50 to compound EC50 for Yellow fever virus 17D vaccine (Stamaril Pasteur J07B01); format: functional
Human orthopneumovirus = experiment: Antiviral activity against Human respiratory syncytial virus A2 ATCC VR 1540 infected in African green monkey Vero 76 cells assessed as protection against virus-induced cytopathic effect after 5 days by crystal violet staining-based plaque reduction assay; format: functional, organism-based; details: ATCC VR 1540, Vero 76, 120 h
[15] = Cytotoxicity against African green monkey Vero 76 cells assessed as decrease in cell viability after 5 days by MTT assay; format: cell-based; details: chlorocebus sabaeus

Structure (SMILES) | EC50 [1] | EC50 (Vaccinia virus) | CC50 at 96 h [2] | EC50 [3] | EC50 [4] | EC50 [5] | EC50 [6] | CC50 at 72 h [7] | EC50 (dengue virus type 2) | EC50 (Human alphaherpesvirus 1) | EC50 (Yellow fever virus [8]) | CC50 at 72 h [9] | EC50 (Enterovirus C) | selectivity ratio [10] | selectivity ratio [11] | EC50 (West Nile virus) | selectivity ratio [12] | CC50 [13] | Ratio EC50 (Yellow fever virus [14]) | EC50 (Human orthopneumovirus) | also measured
Cc1ccc(C2CC(c3ccc(OCc4ccccc4)cc3)=NN2c2ccc(S(N)(=O)=O)cc2)cc1 (stereo not given) | > 32 µM | > 100 µM | 35 µM | 2.5 µM | > 35 µM | 13 µM | > 100 µM | 80 µM | > 36 µM | > 100 µM | 1.8 µM | 32 to 36 µM | > 100 µM | 32 | 20 | > 36 µM | 7.7 | 100 µM | 10 | > 100 µM | 
Cc1cccc(C2CC(c3ccc(Oc4ccccc4)cc3)=NN2c2ccc(S(N)(=O)=O)cc2)c1 (stereo not given) | > 8 µM | > 81 µM | 35 µM | > 6 µM | > 35 µM | > 81 µM | > 81 µM | 6 µM | > 9 µM | > 81 µM | 1.8 µM | 8 to 9 µM | > 81 µM |  | 5 | > 9 µM |  | 81 µM | 10 | > 14 µM | CC50 at 120 h [15]: 14 µM
NS(=O)(=O)c1ccc(N2N=C(c3ccc(OCc4ccccc4)cc3)CC2c2cccc(Cl)c2)cc1 (stereo not given) | > 47 µM | > 85 µM | 36 µM | 5.5 µM | 11 µM | > 85 µM | > 85 µM | 40 µM | > 45 µM | > 85 µM | 2 µM | 45 to 47 µM | > 85 µM | 7.3 | 22.5 | > 45 µM |  | 85 µM | 10 | > 85 µM | 
Cc1cccc(C2CC(c3ccc(OCc4ccccc4)cc3)=NN2c2ccc(S(N)(=O)=O)cc2)c1 (stereo not given) | > 8 µM | > 100 µM | 44 µM | 12.5 µM | > 44 µM | 8 µM | > 100 µM | 56 µM | > 9 µM | > 100 µM | 1.8 µM | 8 to 9 µM | > 100 µM | 4.5 | 5 | > 9 µM | 12.5 | 100 µM | 10 | > 100 µM | 
NC(=O)c1ncn([C@@H]2O[C@H](CO)[C@@H](O)[C@H]2O)n1 [RIBAVIRIN] |  |  |  | 20 µM |  |  |  | 62 µM |  |  |  |  |  | 3 |  |  |  | > 100 µM |  | 1.2 µM | 
NS(=O)(=O)c1ccc(N2N=C(c3ccc(OCc4ccccc4)cc3)CC2c2ccccc2Cl)cc1 (stereo not given) | > 12 µM | > 92 µM | 26 µM | 7.5 µM | > 26 µM | > 92 µM | > 92 µM | 52 µM | > 12 µM | > 92 µM | 1.9 µM | 12 µM | > 92 µM | 6.9 | 6.3 | > 12 µM |  | 92 µM | 10 | > 92 µM | 
NS(=O)(=O)c1ccc(N2N=C(c3ccc(OCc4ccccc4)cc3)CC2c2ccc(Cl)cc2)cc1 (stereo not given) | > 16 µM | > 82 µM | 70 µM | 4.5 µM | > 70 µM | > 82 µM | > 82 µM | 16 µM | > 15 µM | > 82 µM | 1.9 µM | 15 to 16 µM | > 82 µM | 3.6 | 7.9 | > 15 µM |  | 82 µM | 10 | > 82 µM | 
NS(=O)(=O)c1ccc(N2N=C(c3ccc(Oc4ccccc4)cc3)CC2c2ccccc2Cl)cc1 (stereo not given) | > 8 µM | > 29 µM | 40 µM | > 5 µM | > 40 µM | 10.5 µM | > 29 µM | 5 µM | > 9 µM | > 29 µM | 1.8 µM | 8 to 9 µM | > 29 µM |  | 5 | > 9 µM | 2.8 | 29 µM | 10 | > 29 µM | 

Reference: ChEMBL document CHEMBL4130485, “Inhibitors of Yellow Fever Virus replication based on 1,3,5-triphenyl-4,5-dihydropyrazole scaffold: Design, synthesis and antiviral evaluation” (Eur J Med Chem, 2017)
